Measured values taken from publication PMC7680358 (European journal of medicinal chemistry, 2020).
≈ marks a conversion by molar mass, not a printed value.

Key:
[1] = system: S. saprophyticus ATCC 15305; assay: MIC by broth microdilution; type: cell-based; settings: Staphylococcus saprophyticus, ATCC15305, read-out: MIC SSAP
Outline: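 Broth microdilution per CLSI in cation-adjusted Mueller-Hinton broth (Staphylococcus spp.). Two-fold serial dilutions ran from 256 to 0.5 μg/mL, with an inoculum of ~5 × 10^5 CFU/mL. Plates were read after 20 h at 37 °C. MIC = lowest concentration with no observable growth.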

[2] = system: B. subtilis strain BS1048 (RpoC-GFP); assay: Confocal fluorescence microscopy of GFP-tagged RNAP; type: cell-based; settings: 8e added at ½ MIC, 15 min
Outline: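 BS1048 (RpoC-GFP) was plated on LB agar. […] 2.5 μL of culture was mounted on a fresh 1.2% agarose pad under a coverslip. Imaging used a confocal microscope with a 63×/1.3 oil objective and a mercury metal halide lamp.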

[3] = system: S. aureus ATCC 29213; assay: Cell content quantification; type: cell-based, Staphylococcus aureus; settings: ¼ and ⅛ MIC, versus untreated control
Outline: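 S. aureus ATCC 29213 master culture was started at OD600 0.1 with shaking at 175 rpm, 37 °C. At OD600 0.2 (early log) it was split and dosed at ¼ and ⅛ MIC, with a drug-free control. Cells were harvested when the control reached OD600 0.6; other samples were taken at volumes adjusted to an OD600 equivalent of 0.6. 3 mL was pelleted at 5000 × g, 5 min, 4 °C, and DNA/RNA/protein co-extracted with a kit. DNA and RNA were read by fluorometric broad-range assays, protein by BCA. Triplicate.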

Compound | MIC [1] | Localization of GFP-tagged RNAP fluorescence [2] | Total RNA levels [3] | Total levels of DNA [3] | Total levels of protein [3]
O=C(O)c1ccc(C(F)(F)F)cc1C(=O)c1ccc(Sc2ccc(Cl)c(Cl)c2)c([N+](=O)[O-])c1 [8e, 2-(4-((3,4-Dichlorophenyl)thio)-3-nitrobenzoyl)-4-(trifluoromethyl)benzoic acid] | 0.5 to 1 µg/mL (≈ 0.968 to 1.94 µM) | delocalized from the nucleoid | reducing the total levels of staphylococcal RNA in a dose-dependent manner | largely unaffected | reduced the total levels of protein
CO[C@H]1/C=C/O[C@@]2(C)Oc3c(C)c(O)c4c(O)c(c(/C=N/N5CCN(C)CC5)c(O)c4c3C2=O)NC(=O)/C(C)=C\C=C\[C@H](C)[C@H](O)[C@@H](C)[C@@H](O)[C@@H](C)[C@H](OC(C)=O)[C@@H]1C [rifampicin, reference compound] | – | – | significantly reduced | largely unaffected | –
